Measured values: ChEMBL document CHEMBL2062504, “Diterpenoid alkaloids from the lateral root of Aconitum carmichaelii” (J Nat Prod, 2012)
Activity calls are given as the source filed them. The calls are words filed in the database; no cut-off is given here.

Assays:
[1] = Toxicity in ip dosed mouse acetic acid wrtihe model; format: organism-based; conditions: in vivo
How it was run: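 Acute toxicity in mice dosed intraperitoneally, reported as LD50 in mg/kg.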

Liver microsomes = assay: Antioxidant activity in rat liver microsome assessed as inhibition of FeSO4-induced lipid peroxidation at 10 uM incubated for 15 mins prior to FeSO4-challenge measured after 15 mins by modified thiobarbituric acid method; format: functional
BGC-823 = assay: Cytotoxicity against human BGC823 cells at 10 uM after 96 hrs by MTT assay; format: functional, cell-based
WB-F344 = assay: Hepatoprotective activity against DL-galactosamine-induced cell death in rat WB-F344 cells at 10 uM incubated for 1 hr prior to DL-galactosamine-challenge measured after 24 hrs by MTT assay; format: functional, cell-based
A549 = assay: Cytotoxicity against human A549 cells at 10 uM after 96 hrs by MTT assay; format: functional, cell-based
Mus musculus [2] = assay: Toxicity in mouse acetic acid writhe model assessed as mortality at 5 mg/kg, ip; format: organism-based; design: dose 5 mg/kg, route intraperitoneal; conditions: in vivo
How it was run: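 Mice given 5 mg/kg ip in the acetic acid-induced writhing test; deaths recorded, alongside percent reduction of writhes versus blank control.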

MCF7 = assay: Cytotoxicity against human MCF7 cells at 10 uM after 96 hrs by MTT assay; format: functional, cell-based
HCT-8 = assay: Cytotoxicity against human HCT8 cells at 10 uM after 96 hrs by MTT assay; format: functional, cell-based
Mus musculus [3] = assay: Analgesic activity in mouse assessed as reduction in acetic acid-induced writhing at 0.5 mg/kg, ip relative to vehicle-treated control; format: functional; design: scale not given: the % may be the effect or the level left; conditions: route intraperitoneal
How it was run: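 Acetic acid-induced writhing test in mice. Compound given intraperitoneally at 0.5 mg/kg. Analgesia expressed as percent reduction in number of writhes versus blank control.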

[4] = test system: Peritoneal macrophage cell; assay: Antiinflammatory activity in mouse peritoneal macrophages assessed as inhibition of nitric oxide production at 10 uM; format: functional, cell-based
Bel-7402 = assay: Cytotoxicity against human Bel7402 cells at 10 uM after 96 hrs by MTT assay; format: functional, cell-based
KETR3 = assay: Cytotoxicity against human Ketr3 cells at 10 uM after 96 hrs by MTT assay; format: functional, cell-based
Mus musculus [5] = assay: Analgesic activity in mouse assessed as reduction in acetic acid-induced writhing at 5 mg/kg, ip relative to vehicle-treated control; format: functional; design: scale not given: the % may be the effect or the level left; conditions: route intraperitoneal
How it was run: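 Mice dosed ip at 5 mg/kg, then given acetic acid to provoke writhing. Writhes were counted, and the value is the percent reduction in writhes compared with a blank control group, reported as mean ± deviation.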

PC-12 = assay: Neuroprotective activity against serum starvation-induced cell death in rat PC12 cells assessed as cell viability at 10 uM incubated for 24 hrs prior to serum starvation measured after 24 hrs by MTT assay (reference value: 55.1+/-4.2%); format: functional; conditions: read-out: Activity

Compound	LD50 [1]	inhibition (Liver microsomes)	Activity (BGC-823)	Activity (WB-F344)	Activity (A549)	Activity (Mus musculus [2])	Activity (MCF7)	Activity (HCT-8)	Activity (Mus musculus [3])	inhibition [4]	Activity (Bel-7402)	Activity (KETR3)	Activity (Mus musculus [5])	viability at 10 µM (PC-12)
COC[C@@]12CC[C@H](OC)[C@]34C([C@H]([C@H](OC)[C@H]13)[C@]1(OC(C)=O)[C@H]3[C@@H](OC(=O)c5ccccc5)[C@](O)(C[C@H]34)[C@H](OC)[C@@H]1O)N(C)C2	4.37 mg/kg	inactive	inactive	inactive	inactive	Toxic	inactive	inactive	30%	inactive	inactive	inactive	–	–
COC[C@]12CN(C)C3[C@@H]4[C@H](OC)[C@H]1[C@@]3([C@@H](OC)C[C@H]2O)[C@]1(O)C[C@@]2(O)[C@H](OC(=O)c3ccccc3)[C@@H]1[C@]4(OC)[C@@H](O)[C@@H]2OC (stereo in doubt; 7) [listing 1 of 2 here]	–	–	–	–	–	–	–	–	–	–	–	–	35%	–
CCN1C[C@]2(COC)[C@H](O)C[C@H](OC)[C@]34C1[C@H]([C@H](OC)[C@H]23)[C@]1(O)[C@H]2[C@@H](OC(=O)c3ccccc3)[C@](O)(C[C@H]24)[C@@H](OC)[C@@H]1O	–	inactive	inactive	inactive	inactive	–	inactive	inactive	–	inactive	inactive	inactive	–	70.8%
COC[C@]12CN(C)C3[C@@H]4[C@H](OC)[C@H]1[C@@]3([C@@H](OC)C[C@H]2O)[C@]1(O)C[C@@]2(O)[C@H](OC(=O)c3ccccc3)[C@@H]1[C@]4(OC)[C@@H](O)[C@@H]2OC (stereo in doubt; 8) [listing 1 of 2 here]	–	–	–	–	–	–	–	–	–	–	–	–	56%	–
COC[C@]12CN(C)C3[C@@H]4[C@H](OC)[C@H]1[C@@]3([C@@H](OC)C[C@H]2O)[C@@H]1C[C@@]2(O)[C@H](OC(=O)c3ccccc3)[C@@H]1[C@]4(OC(=O)c1ccccc1)[C@@H](O)[C@@H]2OC	–	inactive	inactive	inactive	inactive	–	inactive	inactive	–	inactive	inactive	inactive	–	74.7%
COC[C@]12CN(C)C3[C@@H]4[C@H](OC)[C@H]1[C@@]3([C@@H](OC)C[C@H]2O)[C@]1(O)C[C@@]2(O)[C@H](OC(=O)c3ccccc3)[C@@H]1[C@]4(OC)[C@@H](O)[C@@H]2OC (stereo in doubt; 8) [listing 2 of 2 here]	–	inactive	inactive	inactive	inactive	–	inactive	inactive	–	inactive	inactive	inactive	–	–
CCN1C[C@]2(COC)CC[C@H](O)[C@]34C1[C@H]([C@H](OC)[C@H]23)[C@]1(O)[C@H]2[C@@H](OC(=O)/C=C/c3ccccc3)[C@H](C[C@H]24)[C@@H](OC)[C@@H]1O	–	inactive	inactive	inactive	inactive	–	inactive	inactive	–	inactive	inactive	inactive	–	–
COC[C@@]12CC[C@H](OC)[C@]34C(C([C@H](OC)[C@H]13)[C@]1(OC(C)=O)[C@H]3[C@@H](OC(=O)c5ccccc5)[C@](O)(C[C@H]34)[C@@H](OC)[C@@H]1O)N(C)C2 [HYPACONITINE]	2.65 mg/kg	inactive	inactive	inactive	inactive	Toxic	inactive	inactive	36%	inactive	inactive	inactive	–	–
C=C1C[C@]23C4[C@@H](OC(=O)[C@@H](C)CC)[C@H]1[C@@H](O)[C@H]2[C@]12C[C@@H](OC(=O)C(C)C)C[C@]5(C)[C@H]1[C@H]([C@@H]3O)[N+](C)([C@H]42)[C@H]5O	–	inactive	inactive	inactive	inactive	–	inactive	inactive	–	inactive	inactive	inactive	–	–
CCN1C[C@]2(COC)CC[C@H](O)[C@]34C1[C@H](C[C@H]23)[C@]1(O)[C@H]2[C@@H](OC(=O)c3ccccc3)[C@H](C[C@H]24)[C@@H](OC)[C@@H]1O	–	inactive	inactive	inactive	inactive	–	inactive	inactive	–	inactive	inactive	inactive	–	–
C=C1C[C@]23C4[C@@H](OC(=O)[C@@H](C)CC)[C@H]1[C@@H](O)[C@H]2[C@]12C[C@@H](OC(=O)CC)C[C@]5(C)[C@H]1[C@H]([C@@H]3O)[N+](C)([C@H]42)[C@H]5O	–	inactive	inactive	inactive	inactive	–	inactive	inactive	–	inactive	inactive	inactive	–	–
COC[C@]12CN(C)C3[C@@H]4[C@H](OC)[C@H]1[C@@]3([C@@H](OC)C[C@H]2O)[C@]1(O)C[C@@]2(O)[C@H](OC(=O)c3ccccc3)[C@@H]1[C@]4(OC)[C@@H](O)[C@@H]2OC (stereo in doubt; 7) [listing 2 of 2 here]	–	inactive	inactive	inactive	inactive	–	inactive	inactive	–	inactive	inactive	inactive	–	–
CCN1C[C@]2(COC)CC[C@H](OC)[C@]34C1[C@H]([C@H](O)[C@H]23)[C@]1(OC)[C@H]2[C@@H](OC(=O)c3ccccc3)[C@H](C[C@H]24)[C@@H](OC)[C@@H]1O	–	inactive	inactive	inactive	inactive	–	inactive	inactive	–	inactive	inactive	inactive	–	75.8%
